For 26 compounds, IC50, CC50 and EC50 results are on record in ChEMBL document CHEMBL4373700, “Synthesis and Structure-Activity Relationship Correlations of Gnidimacrin Derivatives as Potent HIV-1 Inhibitors and HIV Latency Reversing Agents” (J Med Chem, 2019).

Series [1] in a line: Agonist activity at Protein kinase C in human MT4 cells infected with HIV-1 NL4-3 assessed as inhibition of viral replication measured on day 3 post-infection by Nano-Glo luciferase assay.
In series [2] the test system is MT4. In words: Cytotoxicity against human MT4 cells measured after 3 days by CytoTox-Glo assay. Format: cell-based. To be noted: mt4, 72 h. A digest of the protocol: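 MT4 cells cultured with a range of compound concentrations for 3 days. Viability by CytoTox-Glo, run per the manufacturer's protocol. CC50 is the concentration causing a 50% drop in viability.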

The target of series [3] is Protein kinase C (PKC). In words: Agonist activity at Protein kinase C in human U1 cells infected with HIV-1 NL4-3 assessed as induction of HIV-1 p24 production after 72 hrs by ELISA. Format: cell-based. The method, boiled down: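 Latency model: U1 cells (2 × 10^5 cells/mL) incubated with a range of compound concentrations at 37 °C for 72 h. p24 in the supernatant measured by ELISA. EC50 is the concentration giving 50% of maximal p24 induction, from nonlinear regression.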

With `C=C(C)[C@]12C[C@@H](CO)[C@@]34OC5(O[C@@H]1[C@@H]3[C@@H]1O[C@]1(CO)[C@@H](O)[C@@]1(O)[C@H]4[C@H]([C@H](C)[C@@H]1O)[C@H](C)CCCCCC[C@H]5O)O2`, in series [1], the 50% inhibitory concentration (IC50) – broadly, the concentration that gives 50% inhibition – is more than 1 nM. Besides, in series [2], the CC50 (as a rule, the concentration giving 50% cytotoxicity) was more than 1 nM.

Take `C=C(C)[C@]12C[C@@H](COC(=O)c3ccccc3)[C@@]34OC5(O[C@@H]1[C@@H]3[C@@H]1O[C@]1(CO)[C@@H](O)[C@@]1(O)[C@H]4[C@H]([C@H](C)[C@@H]1OC(=O)c1ccccc1)[C@H](C)CCCCCC[C@H]5OC(=O)c1ccc([N+](=O)[O-])cc1)O2`: in series [1], the half-maximal inhibitory concentration (IC50) is reported as more than 1 nM. This compound gave a CC50 in series [2] of more than 1 nM.

Take `C=C(C)[C@]12C[C@@H](COC(=O)c3ccccc3)[C@@]34OC5(O[C@@H]1[C@@H]3[C@@H]1O[C@]1(CO)[C@@H](OC(=O)c1ccccc1)[C@@]1(O)[C@H]4[C@H]([C@H](C)[C@@H]1OC(=O)c1ccccc1)[C@H](C)CCCCCC[C@H]5O)O2`: the IC50 in series [1] is listed as more than 1 nM. The CC50 in series [2] is more than 1 nM.

Regarding `C=C(C)[C@]12C[C@@H](COC(=O)c3ccccc3)[C@@]34OC5(O[C@@H]1[C@@H]3[C@@H]1O[C@]1(CO)[C@@H](OC(C)=O)[C@@]1(O)[C@H]4[C@H]([C@H](C)[C@@H]1OC(=O)c1ccccc1)[C@H](C)CCCCCC[C@H]5O)O2`, the 50% inhibitory concentration (IC50) in series [1] is listed as more than 1 nM. This compound registered a half-maximal cytotoxic concentration (CC50) in series [2] of more than 1 nM.

As for `C=C(C)[C@]12C[C@@H](COC(=O)c3ccccc3)[C@@]34OC5(O[C@@H]1[C@@H]3[C@@H]1O[C@]1(COC(=O)c1ccccc1)[C@@H](O)[C@@]1(O)[C@H]4[C@H]([C@H](C)[C@@H]1OC(=O)c1ccccc1)[C@H](C)CCCCCC[C@H]5OC(=O)c1ccccc1)O2`, the IC50 in series [1] was more than 1 nM. The compound also gave a CC50 in series [2] of more than 1 nM.

For the compound `C=C(C)[C@]12C[C@@H](COC(=O)c3ccccc3)[C@@]34OC5(O[C@@H]1[C@@H]3[C@@H]1O[C@]1(COC(=O)C1(C)COC(C)(C)OC1)[C@@H](O)[C@@]1(O)[C@H]4[C@H]([C@H](C)[C@@H]1OC(=O)c1ccccc1)[C@H](C)CCCCCC[C@H]5O)O2`, the half-maximal inhibitory concentration (IC50) in series [1] is on record as more than 1 nM. The compound further gave a cytotoxic concentration (CC50) in series [2] of more than 1 nM.

Turning to `C=C(C)[C@]12C[C@@H](COC(=O)c3ccccc3)[C@@]34OC5(O[C@@H]1[C@@H]3[C@@H]1O[C@]1(COC(=O)c1ccccc1)[C@@H](O)[C@@]1(O)[C@H]4[C@H]([C@H](C)[C@@H]1OC(=O)c1ccccc1)[C@H](C)CCCCCC[C@H]5O)O2`, the 50% inhibitory concentration (IC50) in series [1] was more than 1 nM. In series [2], this compound returned a CC50 of more than 1 nM.

In the case of `C=C(C)[C@]12C[C@@H](COC(=O)c3ccccc3)[C@@]34OC5(O[C@@H]1[C@@H]3[C@@H]1O[C@]1(CO)[C@@H](O)[C@@]1(O)[C@H]4[C@H]([C@H](C)[C@@H]1OC(=O)/C=C/c1ccccc1)[C@H](C)CCCCCC[C@H]5O)O2`, the IC50 in series [1] is reported as more than 1 nM. Besides, the cytotoxic concentration (CC50) in series [2] was more than 1 nM.

As for `C=C(C)[C@]12C[C@@H](COC(=O)c3ccccc3)[C@@]34OC5(O[C@@H]1[C@@H]3[C@@H]1O[C@]1(CO)[C@@H](O)[C@@]1(O)[C@H]4[C@H]([C@H](C)[C@@H]1OC(=O)c1ccccc1)[C@H](C)CCCCCC[C@H]5OC(=O)/C=C/c1ccccc1)O2`, in series [1], the concentration for half-maximal inhibition (IC50) is more than 1 nM. The CC50 in series [2] was more than 1 nM.

With `C=C(C)[C@]12C[C@@H](COC(=O)c3ccccc3)[C@@]34OC5(O[C@@H]1[C@@H]3[C@@H]1O[C@]1(CO)[C@@H](O)[C@@]1(O)[C@H]4[C@H]([C@H](C)[C@@H]1O)[C@H](C)CCCCCC[C@H]5O)O2`, the half-maximal inhibitory concentration (IC50) in series [1] is reported as more than 1 nM. In addition, in series [2], the CC50 was more than 1 nM.

Take `C=C(C)[C@]12C[C@@H](COC(=O)c3ccccc3)[C@@]34OC5(O[C@@H]1[C@@H]3[C@@H]1O[C@]1(CO)[C@@H](O)[C@@]1(O)[C@H]4[C@H]([C@H](C)[C@@H]1OC(=O)c1ccccc1)[C@H](C)CCCCCC[C@H]5OC(C)=O)O2`: the half-maximal inhibitory concentration (IC50) in series [1] was determined as 0.09 nM. This compound also gave a CC50 in series [2] of more than 1 nM.

Turning to `C=C(C)[C@]12C[C@@H](COC(=O)c3ccccc3)[C@@]34OC5(O[C@@H]1[C@@H]3[C@@H]1O[C@]1(CO)[C@@H](O)[C@@]1(O)[C@H]4[C@H]([C@H](C)[C@@H]1OC(=O)c1ccccc1)[C@H](C)CCCCCC[C@H]5OC(=O)c1ccc(OC)cc1)O2`, the IC50 in series [1] is listed as more than 1 nM. For the same compound, the CC50 in series [2] is more than 1 nM.

`C=C(C)[C@]12C[C@@H](COC(=O)c3ccccc3)[C@@]34OC5(O[C@@H]1[C@@H]3[C@@H]1O[C@]1(COC(=O)CCC(=O)O)[C@@H](O)[C@@]1(O)[C@H]4[C@H]([C@H](C)[C@@H]1OC(=O)c1ccccc1)[C@H](C)CCCCCC[C@H]5O)O2`: the IC50 in series [1] is on record as more than 1 nM. The compound also returned a half-maximal cytotoxic concentration (CC50) in series [2] of more than 1 nM.

Take `C=C(C)[C@]12C[C@@H](COC(=O)c3ccccc3)[C@@]34OC5(O[C@@H]1[C@@H]3[C@@H]1O[C@]1(CO)[C@@H](O)[C@@]1(O)[C@H]4[C@H]([C@H](C)[C@@H]1OC(=O)c1ccccc1)[C@H](C)CCCCCC[C@H]5OC(=O)/C(C)=C/C)O2`: in series [1], the IC50 is on record as more than 1 nM. The compound also registered a CC50 in series [2] of more than 1 nM.

As to `C=C(C)[C@]12C[C@@H](COC(=O)c3ccccc3)[C@@]34OC5(O[C@@H]1[C@@H]3[C@@H]1O[C@]1(CO)[C@@H](O)[C@@]1(O)[C@H]4[C@H]([C@H](C)[C@@H]1OC(=O)c1ccccc1)[C@H](C)CCCCCC[C@H]5OC(=O)c1ccccc1)O2`, the IC50 in series [1] is more than 1 nM. In series [2], the CC50 was more than 1 nM.

As for `C=C(C)[C@]12C[C@@H](COC(=O)c3ccccc3)[C@@]34OC5(O[C@@H]1[C@@H]3[C@@H]1O[C@]1(COC(C)=O)[C@@H](O)[C@@]1(O)[C@H]4[C@H]([C@H](C)[C@@H]1OC(=O)c1ccccc1)[C@H](C)CCCCCC[C@H]5O)O2`, in series [1], the IC50 is recorded as more than 1 nM. Besides, the cytotoxic concentration (CC50) in series [2] is more than 1 nM.

For the compound `C=C(C)[C@]12C[C@@H](COC(=O)c3ccccc3)[C@@]34OC5(O[C@@H]1[C@@H]3[C@@H]1O[C@]1(CO)[C@@H](O)[C@@]1(O)[C@H]4[C@H]([C@H](C)[C@@H]1OC(=O)c1ccccc1)[C@H](C)CCCCCC[C@H]5OC(=O)c1ccc3ccccc3c1)O2`, the IC50 in series [1] is listed as more than 1 nM. Also, the CC50 in series [2] was more than 1 nM.

Turning to `CC(C)[C@]12C[C@@H](COC(=O)c3ccccc3)[C@@]34OC5(O[C@@H]1[C@@H]3[C@@H]1O[C@]1(CO)[C@@H](O)[C@@]1(O)[C@H]4[C@H]([C@H](C)[C@@H]1OC(=O)c1ccccc1)[C@H](C)CCCCCC[C@H]5O)O2`, the 50% inhibitory concentration (IC50) in series [1] stood at 0.18 nM. In series [2], this compound had a CC50 of more than 1 nM.

For the compound `C=C(C)[C@]12C[C@@H](COC(=O)c3ccccc3)[C@@]34OC5(O[C@@H]1[C@@H]3[C@@H]1O[C@]1(COC(C)=O)[C@@H](OC(C)=O)[C@@]1(O)[C@H]4[C@H]([C@H](C)[C@@H]1OC(=O)c1ccccc1)[C@H](C)CCCCCC[C@H]5OC(C)=O)O2`, the IC50 in series [1] was more than 1 nM. The same compound returned a 50% cytotoxic concentration (CC50) in series [2] of more than 1 nM.

Turning to `C=C(C)[C@]12C[C@@H](COC(=O)c3ccccc3)[C@@]34OC5(O[C@@H]1[C@@H]3[C@@H]1O[C@]1(CO)[C@@H](O)[C@@]1(O)[C@H]4[C@H]([C@H](C)[C@@H]1OC(=O)c1ccc(OC)cc1)[C@H](C)CCCCCC[C@H]5O)O2`, the IC50 in series [1] is on record as 0.17 nM. In addition, the cytotoxic concentration (CC50) in series [2] was more than 1 nM.

With `C=C(C)[C@]12C[C@@H](COC(=O)c3ccccc3)[C@@]34OC5(O[C@@H]1[C@@H]3[C@@H]1O[C@]1(COC(=O)/C=C/c1ccc(OC)cc1)[C@@H](O)[C@@]1(O)[C@H]4[C@H]([C@H](C)[C@@H]1OC(=O)c1ccccc1)[C@H](C)CCCCCC[C@H]5O)O2`, in series [1], the IC50 was more than 1 nM. This compound also showed a CC50 in series [2] of more than 1 nM.

`C=C(C)[C@]12C[C@@H](COC(=O)c3ccccc3)[C@@]34OC5(O[C@@H]1[C@@H]3[C@@H]1O[C@]1(CO)C(=O)[C@@]1(O)[C@H]4[C@H]([C@H](C)[C@@H]1OC(=O)c1ccccc1)[C@H](C)CCCCCC[C@H]5O)O2`: the EC50 (commonly the concentration needed to bring the measured effect to its halfway point) in series [3] was more than 3.9 nM. Besides, in series [1], the 50% inhibitory concentration (IC50) is given as more than 1 nM. In addition, the CC50 in series [2] was more than 1 nM.

On to `C=C(C)[C@]12C[C@@H](COC(=O)c3ccccc3)[C@@]34OC5(O[C@@H]1[C@@H]3[C@@H]1O[C@]1(COC(=O)CC(C)(C)C(=O)O)[C@@H](O)[C@@]1(O)[C@H]4[C@H]([C@H](C)[C@@H]1OC(=O)c1ccccc1)[C@H](C)CCCCCC[C@H]5O)O2`, for which the IC50 in series [1] is recorded as more than 1 nM. Also, the cytotoxic concentration (CC50) in series [2] is more than 1 nM.

Take `C=C(C)[C@]12C[C@@H](COC(=O)c3ccccc3)[C@@]34OC5(O[C@@H]1[C@@H]3[C@@H]1O[C@]1(COC(=O)[C@@]13CC[C@@](C)(C(=O)O1)C3(C)C)[C@@H](O)[C@@]1(O)[C@H]4[C@H]([C@H](C)[C@@H]1OC(=O)c1ccccc1)[C@H](C)CCCCCC[C@H]5O)O2`: in series [1], the half-inhibitory concentration (IC50) was more than 1 nM. In addition, in series [2], the cytotoxic concentration (CC50) was more than 1 nM.

With `C=C(C)[C@]12C[C@@H](COC(=O)c3ccccc3)[C@@]34OC5(O[C@@H]1[C@@H]3[C@@H]1O[C@]1(CO)[C@@H](O)[C@@]1(O)[C@H]4[C@H]([C@H](C)[C@@H]1OC(=O)c1ccc([N+](=O)[O-])cc1)[C@H](C)CCCCCC[C@H]5O)O2`, the half-maximal inhibitory concentration (IC50) in series [1] is on record as 0.22 nM. The same compound had a 50% cytotoxic concentration (CC50) in series [2] of more than 1 nM.

`C=C(C)[C@]12C[C@@H](COC(=O)c3ccccc3)[C@@]34OC5(O[C@@H]1[C@@H]3[C@@H]1O[C@]1(COC(=O)C(C)(C)CC(=O)O)[C@@H](O)[C@@]1(O)[C@H]4[C@H]([C@H](C)[C@@H]1OC(=O)c1ccccc1)[C@H](C)CCCCCC[C@H]5O)O2`: the IC50 in series [1] is more than 1 nM. For the same compound, the half-maximal cytotoxic concentration (CC50) in series [2] was more than 1 nM.
